Results: ChEMBL document CHEMBL3102734, “Inhibition of LOX by flavonoids: a structure-activity relationship study” (Eur J Med Chem, 2014)
The source made the active and inactive calls. The calls are words filed in the database; no cut-off is given here.

Legend:
[1] = biological target: T1, Polyunsaturated fatty acid 5-lipoxygenase (Homo sapiens) (UniProt P09917); test: Inhibition of 5-LOX-mediated LTB4 production in human neutrophils using arachidonic acid as substrate at 40 uM preincubated for 10 mins followed by substrate addition measured after 8 mins by enzyme immunoassay relative to control
T1 sequence (whole entry): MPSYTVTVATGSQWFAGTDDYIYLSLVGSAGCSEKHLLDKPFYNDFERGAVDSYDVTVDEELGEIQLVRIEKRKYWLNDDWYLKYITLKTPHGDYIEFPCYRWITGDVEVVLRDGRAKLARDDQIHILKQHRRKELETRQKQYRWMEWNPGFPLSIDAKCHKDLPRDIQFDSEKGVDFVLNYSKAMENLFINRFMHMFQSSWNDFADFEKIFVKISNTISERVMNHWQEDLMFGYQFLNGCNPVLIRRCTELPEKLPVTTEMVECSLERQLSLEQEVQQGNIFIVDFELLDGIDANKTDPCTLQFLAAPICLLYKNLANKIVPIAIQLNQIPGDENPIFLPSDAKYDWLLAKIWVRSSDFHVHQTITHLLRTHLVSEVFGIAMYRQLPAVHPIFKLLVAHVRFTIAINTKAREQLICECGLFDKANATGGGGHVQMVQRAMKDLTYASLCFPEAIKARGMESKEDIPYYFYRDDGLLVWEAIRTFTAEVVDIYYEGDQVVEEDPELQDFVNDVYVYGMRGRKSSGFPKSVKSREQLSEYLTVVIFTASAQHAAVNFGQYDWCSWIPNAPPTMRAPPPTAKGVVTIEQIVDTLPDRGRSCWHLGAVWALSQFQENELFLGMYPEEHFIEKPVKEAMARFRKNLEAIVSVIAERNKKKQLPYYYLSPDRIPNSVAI
How it was run: (§1)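 Isolated human neutrophils held in HBSS on ice; viability checked by trypan blue. Cells at 3.5×10^6 cells/mL equilibrated 10 min at 37 °C. Flavonoids (0.15–40 μM) pre-incubated 10 min, then A23187 (5 μM) plus arachidonic acid (10 μg/mL) added for 8 min. Stopped with cold methanol and centrifuged 13,000 g, 1 min, 4 °C. LTB4 measured by EIA and expressed as % inhibition of control. NDGA (1 μM) positive control. At least three experiments.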

[2] = biological target: T2, Seed linoleate 13S-lipoxygenase-1 (Glycine max) (UniProt P08170); test: Binding affinity to soybean LOX-1 at 1248 uM by STD-[1H] NMR spectroscopic analysis
T2 sequence (whole entry): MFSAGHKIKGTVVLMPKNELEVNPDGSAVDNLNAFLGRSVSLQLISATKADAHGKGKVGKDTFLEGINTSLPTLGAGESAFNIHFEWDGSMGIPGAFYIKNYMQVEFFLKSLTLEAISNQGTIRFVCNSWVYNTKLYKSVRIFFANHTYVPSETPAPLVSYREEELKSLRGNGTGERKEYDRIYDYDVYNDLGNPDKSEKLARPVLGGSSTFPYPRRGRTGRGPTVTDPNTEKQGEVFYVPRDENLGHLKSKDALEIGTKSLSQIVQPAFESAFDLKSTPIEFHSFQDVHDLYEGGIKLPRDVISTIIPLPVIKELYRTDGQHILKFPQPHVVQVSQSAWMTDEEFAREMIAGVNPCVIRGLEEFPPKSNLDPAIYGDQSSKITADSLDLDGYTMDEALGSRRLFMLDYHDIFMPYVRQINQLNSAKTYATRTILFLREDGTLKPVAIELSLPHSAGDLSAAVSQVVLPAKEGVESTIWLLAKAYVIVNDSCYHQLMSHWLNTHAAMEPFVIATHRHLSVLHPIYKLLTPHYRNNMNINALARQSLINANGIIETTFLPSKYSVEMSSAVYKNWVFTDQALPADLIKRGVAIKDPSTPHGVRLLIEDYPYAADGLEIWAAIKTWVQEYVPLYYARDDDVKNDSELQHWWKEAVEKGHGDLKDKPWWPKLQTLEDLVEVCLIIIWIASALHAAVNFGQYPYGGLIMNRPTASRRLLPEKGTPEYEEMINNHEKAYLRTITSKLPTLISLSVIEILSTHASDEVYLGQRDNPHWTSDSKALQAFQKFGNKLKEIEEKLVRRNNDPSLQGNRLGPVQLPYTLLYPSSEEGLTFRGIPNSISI
How it was run: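 STD-1H NMR at 37 °C, 600 MHz, cryoprobe. Lyophilized soybean LOX-1 in Tris buffer (20 mM Tris, 7 mM (NH4)2SO4, 3.5 mM MgCl2, 0.3 mM DTT in D2O, pH 9.0). Ligand added from a 16.6 mM DMSO-d6 stock. Final concentrations: LOX 4 μM, ligand 1248 μM, ratio 300:1. On-resonance saturation at 1.0 ppm; off-resonance reference at 20000 Hz.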

[3] = biological target: T3, Seed linoleate 13S-lipoxygenase-1 (Glycine max, UniProt P08170); test: Uncompetitive inhibition of soybean LOX-1 using linoleic acid as substrate preincubated for 5 mins followed by substrate addition by Lineweaver-Burk plot analysis
T3 sequence (P08170 whole entry): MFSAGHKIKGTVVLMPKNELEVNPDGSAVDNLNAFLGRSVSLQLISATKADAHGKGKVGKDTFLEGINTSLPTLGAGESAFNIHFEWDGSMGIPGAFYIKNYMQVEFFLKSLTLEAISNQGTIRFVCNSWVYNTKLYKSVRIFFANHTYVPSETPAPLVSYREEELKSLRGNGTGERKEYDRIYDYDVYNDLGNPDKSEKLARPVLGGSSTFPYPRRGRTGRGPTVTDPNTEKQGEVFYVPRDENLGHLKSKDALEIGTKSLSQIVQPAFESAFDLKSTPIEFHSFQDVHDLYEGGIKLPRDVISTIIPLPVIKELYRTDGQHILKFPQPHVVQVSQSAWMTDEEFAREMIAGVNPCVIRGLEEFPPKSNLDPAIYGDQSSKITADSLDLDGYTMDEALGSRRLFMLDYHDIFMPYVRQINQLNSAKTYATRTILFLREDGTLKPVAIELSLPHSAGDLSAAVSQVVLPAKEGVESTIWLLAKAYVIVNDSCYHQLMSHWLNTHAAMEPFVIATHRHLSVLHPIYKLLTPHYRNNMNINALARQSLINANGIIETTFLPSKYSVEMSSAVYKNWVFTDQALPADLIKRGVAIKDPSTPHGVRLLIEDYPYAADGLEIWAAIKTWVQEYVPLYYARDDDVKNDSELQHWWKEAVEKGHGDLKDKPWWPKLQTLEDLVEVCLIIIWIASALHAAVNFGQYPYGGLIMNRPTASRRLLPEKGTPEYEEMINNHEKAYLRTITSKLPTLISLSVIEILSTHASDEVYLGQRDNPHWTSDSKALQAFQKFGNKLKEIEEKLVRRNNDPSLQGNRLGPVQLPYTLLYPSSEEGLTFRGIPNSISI
How it was run: (§2)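 Soybean LOX-1 (supplied lyophilized) kinetic assay. Enzyme pre-incubated with inhibitor 5 min, then linoleic acid added. Readings every 30 s for 10 min; rate taken as the 0–3 min slope. Three inhibitor concentrations tested against three substrate concentrations. Inhibition type assigned by nonlinear Michaelis–Menten fitting and Lineweaver–Burk plots. At least four experiments, each in triplicate.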

[4] = biological target: T4, Polyunsaturated fatty acid 5-lipoxygenase (Homo sapiens, UniProt P09917); test: Inhibition of 5-LOX-mediated LTB4 production in human neutrophils using arachidonic acid as substrate preincubated for 10 mins followed by substrate addition measured after 8 mins by enzyme immunoassay
T4 sequence (P09917 whole entry): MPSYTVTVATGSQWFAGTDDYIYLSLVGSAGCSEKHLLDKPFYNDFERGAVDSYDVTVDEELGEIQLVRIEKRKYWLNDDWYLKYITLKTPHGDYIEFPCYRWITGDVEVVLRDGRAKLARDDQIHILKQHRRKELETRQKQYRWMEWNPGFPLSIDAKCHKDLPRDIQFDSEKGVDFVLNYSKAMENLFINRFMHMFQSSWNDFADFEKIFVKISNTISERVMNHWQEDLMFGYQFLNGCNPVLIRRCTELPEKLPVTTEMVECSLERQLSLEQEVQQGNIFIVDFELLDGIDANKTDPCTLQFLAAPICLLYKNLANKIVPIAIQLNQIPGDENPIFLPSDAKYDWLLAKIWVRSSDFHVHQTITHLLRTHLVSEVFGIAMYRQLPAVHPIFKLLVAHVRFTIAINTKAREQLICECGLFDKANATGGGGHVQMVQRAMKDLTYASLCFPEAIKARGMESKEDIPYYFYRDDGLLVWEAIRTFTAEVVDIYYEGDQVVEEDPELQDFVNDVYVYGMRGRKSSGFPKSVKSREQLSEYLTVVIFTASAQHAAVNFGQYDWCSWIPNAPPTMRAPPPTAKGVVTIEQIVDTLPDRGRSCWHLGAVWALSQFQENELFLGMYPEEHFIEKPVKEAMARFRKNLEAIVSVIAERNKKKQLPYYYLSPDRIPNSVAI
How it was run: as §1, with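 “blue.” for “blue. Cells at 3.5×10^6 cells/mL equilibrated 10 min at 37 °C.”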

[5] = biological target: T3, Seed linoleate 13S-lipoxygenase-1; test: Mixed noncompetitive type inhibition of soybean LOX-1 using linoleic acid as substrate preincubated for 5 mins followed by substrate addition by Lineweaver-Burk plot analysis
How it was run: as §2, with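 “added. Conversion to the cis,trans-hydroperoxide followed at 234 nm at 30 °C with continuous soft shaking.” for “added.”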

Structure (SMILES)	inhibition [1] [%]	Activity [2]	other results
O=c1cc(-c2ccccc2)oc2cc(O)ccc12	53.1		
O=c1cc(-c2ccc(O)c(O)c2)oc2cc(O)cc(O)c12 [LUTEOLIN]		Active	Ki [3]: 122 µM; IC50 [4]: 1.6 µM
COc1ccc(-c2cc(=O)c3c(O)cc(O)cc3o2)cc1OC	< 50		
O=C1CC(c2ccc(O)cc2)Oc2cc(O)cc(O)c21 (racemic)	< 50		
O=C1c2c(O)cc(O)cc2O[C@H](c2ccc(O)c(O)c2)[C@H]1O	19.9		
O=c1cc(-c2cccc(O)c2)oc2cc(O)ccc12	51.4		
O=c1cc(-c2ccc(O)cc2)oc2cc(O)ccc12	< 50		
O=c1cc(-c2ccc(O)c(O)c2)oc2ccccc12		Active	Ki [5]: 84.5 µM; IC50 [4]: 1.7 µM
O=c1cc(-c2ccc(O)cc2)oc2cc(O)cc(O)c12 [APIGENIN]	< 50	Active	Ki [5]: 178 µM
O=c1cc(-c2ccc(O)cc2)oc2ccccc12	38.4		
O=c1cc(-c2ccc(O)c(O)c2)oc2cc(O)ccc12		Active	IC50 [4]: 2 µM
O=c1cc(-c2ccccc2)oc2ccccc12	< 50		
